≈ marks a conversion by molar mass, not a printed value. Calls of active or inactive are those of the source. The rule behind the calls is not given here.
What was measured:
B16 [1] = assay: Growth inhibitory effect when administered at dose of 2.0 mg/kg/day given in the schedule of 1,2,3,4,7 day against (B16) mouse melanoma at fourteenth day was determined; format: functional
Procedure, shortened: (§1)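 Mice given the agent on days 1, 2, 3, 4 and 7. Doxorubicin was given in physiological solution (0.9% NaCl, pH 6.2). Prodrugs were given in the same solution with 2% DMSO and 0.3% agarose. Tumour growth inhibition (%) was read on fixed days against a vehicle-treated control; in the 2.0 mg/kg/day series, controls received physiological solution only. Negative values mean tumour growth was activated.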

MG-22A [2] = assay: In vitro inhibitory activity against mouse hepatoma cell line (MG-22A) using CV coloration; format: functional, cell-based
Mus musculus [3] = assay: Physiological change in cardiomyocytes after the treatment of male JRC mice with transplanted sarcoma S-180 by the administration of compound at dose of 1.5 mg/kg/day cells isolated on the 9th day by using CB assay; format: functional
Procedure, shortened: (§2)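 Male JRC mice, healthy or bearing Sarcoma S-180, were dosed on days 1, 2, 3, 4 and 7. Cardiomyocytes were isolated on day 9 and resuspended in DMEM with 4% FBS, 2 mM glutamine, 13 mM NaHCO₃, 10 mM HEPES and streptomycin. After 4 h at 37° (95% air/5% CO₂), serum was omitted. Intracellular peptide was read by Coomassie Blue and mitochondrial redox by MTT, against cells from untreated animals.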

B16 [4] = assay: In vitro cytotoxic concentration against mouse melanoma cell line (B16) using MTT coloration; format: functional, cell-based
B16 [5] = assay: Growth inhibitory effect when administered at dose of 1.5 mg/kg/day given in the schedule of 1,2,3,4,7 day against (B16) mouse melanoma at eleventh day was determined; format: functional; settings: B16, read-out: Inhibition; procedure, shortened: as §1
Mus musculus [6] = assay: Physiological change in cardiomyocytes after the treatment of male JRC healthy mice by the administration of compound at dose of 1.5 mg/kg/day cells isolated on the 9th day by using CB assay; format: functional; procedure, shortened: as §2
Mus musculus [7] = assay: Physiological change in cardiomyocytes after the treatment of male JRC mice with transplanted sarcoma S-180 by the administration of compound at dose of 5.0 mg/kg/day cells isolated on the 9th day by using CB assay; format: functional; procedure, shortened: as §2
Mus musculus [8] = assay: Physiological change in cardiomyocytes after the treatment of male JRC mice with transplanted sarcoma S-180 by the administration of compound at dose of 1.5 mg/kg/day cells isolated on the 9th day by using MTT assay; format: functional; procedure, shortened: as §2
CCRF S-180 [9] = assay: Growth inhibitory effect administered at dose of 1.5 mg/kg/day given in the schedule of 1,2,3,4,7 day against Sarcoma S-180 tumor transplanted in male JRC mice at fourteenth day was determined; format: functional; settings: Mus musculus, in the assay text read “ninth day” for “fourteenth day”; procedure, shortened: as §1
CCRF S-180 [10] = assay: Growth inhibitory effect when administered at dose of 2.0 mg/kg/day given in the schedule of 1,2,3,4,7 day against Sarcoma S-180 tumor transplanted in male JRC mice at fourteenth day was determined; format: functional, organism-based; settings: Mus musculus
Mus musculus [11] = assay: Physiological change in cardiomyocytes after the treatment of male JRC mice with transplanted sarcoma S-180 by the administration of compound at dose of 5.0 mg/kg/day cells isolated on the 9th day by using MTT assay; format: functional; procedure, shortened: as §2
B16 [12] = assay: Growth inhibitory effect when administered at dose of 1.5 mg/kg/day given in the schedule of 1,2,3,4,7 day against (B16) mouse melanoma at fourteenth day was determined; format: functional; settings: B16, read-out: Inhibition; procedure, shortened: as §1
N2a [13] = assay: In vitro cytotoxic concentration against mouse neuroblastoma (neuro 2A) using MTT coloration; format: functional, cell-based
MG-22A [14] = assay: In vitro cytotoxic concentration against mouse hepatoma cell line (MG-22A) using MTT coloration; format: functional, cell-based
Mus musculus [15] = assay: Physiological change in cardiomyocytes after the treatment of male JRC healthy mice by the administration of compound at dose of 5.0 mg/kg/day cells isolated on the 9th day by using MTT assay; format: functional; procedure, shortened: as §2
HT-1080 [16] = assay: In vitro cytotoxic concentration against human fibrosarcoma cell line (HT1080) using MTT coloration; format: functional, cell-based
CCRF S-180 [17] = assay: Growth inhibitory effect administered at dose of 1.5 mg/kg/day given in the schedule of 1,2,3,4,7 day against Sarcoma S-180 tumor transplanted in male JRC mice at eleventh day was determined; format: functional; settings: Mus musculus, in the assay text read “seventh day” for “eleventh day”; procedure, shortened: as §1
B16 [18] = assay: Growth inhibitory effect when administered at dose of 2.0 mg/kg/day given in the schedule of 1,2,3,4,7 day against (B16) mouse melanoma at eleventh day was determined; ND= No data; format: functional; procedure, shortened: as §1
HT-1080 [19] = assay: In vitro inhibitory activity against human fibrosarcoma cell line (HT1080) using CV coloration; format: functional, cell-based
N2a [20] = assay: In vitro inhibitory activity against mouse neuroblastoma (neuro 2A) using CV coloration; format: functional, cell-based
B16 [21] = assay: In vitro inhibitory activity against mouse melanoma cell line (B16) using CV coloration; format: functional, cell-based
B16 [22] = assay: Growth inhibitory effect when administered at dose of 5.0 mg/kg/day given in the schedule of 1,2,3,4,7 day against (B16) mouse melanoma at eleventh day was determined; format: functional; procedure, shortened: as §1
Mus musculus [23] = assay: Physiological change in cardiomyocytes after the treatment of male JRC healthy mice by the administration of compound at dose of 5.0 mg/kg/day cells isolated on the 9th day by using CB assay; format: functional; procedure, shortened: as §2
B16 [24] = assay: Growth inhibitory effect when administered at dose of 5.0 mg/kg/day given in the schedule of 1,2,3,4,7 day against (B16) mouse melanoma at fourteenth day was determined; format: functional; procedure, shortened: as §1
CCRF S-180 [25] = assay: Growth inhibitory effect when administered at dose of 5.0 mg/kg/day given in the schedule of 1,2,3,4,7 day against Sarcoma S-180 tumor transplanted in male JRC mice at fourteenth day was determined; format: functional, Mus musculus; procedure, shortened: as §1
Mus musculus [26] = assay: Physiological change in cardiomyocytes after the treatment of male JRC healthy mice by the administration of compound at dose of 1.5 mg/kg/day cells isolated on the 9th day by using MTT assay; format: functional; procedure, shortened: as §2
CCRF S-180 [27] = assay: Growth inhibitory effect administered at dose of 1.5 mg/kg/day given in the schedule of 1,2,3,4,7 day against Sarcoma S-180 tumor transplanted in male JRC mice at fourteenth day was determined; No effect; format: functional, organism-based; settings: Mus musculus; procedure, shortened: as §1
B16 [28] = assay: Growth inhibitory effect administered at dose of 1.5 mg/kg/day given in the schedule of 1,2,3,4,7 day against (B16) mouse melanoma at eleventh day was determined; format: functional; procedure, shortened: as §1
CCRF S-180 [29] = assay: Growth inhibitory effect administered at dose of 5.0 mg/kg/day given in the schedule of 1,2,3,4,7 day against Sarcoma S-180 tumor transplanted in male JRC mice at fourteenth day was determined; format: functional; settings: Mus musculus; procedure, shortened: as §1
B16 [30] = assay: Growth inhibitory effect administered at dose of 1.5 mg/kg/day given in the schedule of 1,2,3,4,7 day against (B16) mouse melanoma at fourteenth day was determined; format: functional; procedure, shortened: as §1
CCRF S-180 [31] = assay: Growth inhibitory effect of compound when administered at dose of 1.5 mg/kg/day given in the schedule of 1,2,3,4,7 day against Sarcoma S-180 tumor transplanted in male JRC mice was determined; No effect; settings: Mus musculus
B16 [32] = assay: Growth inhibitory effect administered at dose of 2.0 mg/kg/day given in the schedule of 1,2,3,4,7 day against (B16) mouse melanoma at eleventh day was determined; format: functional; procedure, shortened: as §1
CCRF S-180 [33] = assay: Growth inhibitory effect administered at dose of 5.0 mg/kg/day given in the schedule of 1,2,3,4,7 day against Sarcoma S-180 tumor transplanted in male JRC mice at eleventh day was determined; format: functional; settings: Mus musculus; procedure, shortened: as §1
B16 [34] = assay: Growth inhibitory effect administered at dose of 5.0 mg/kg/day given in the schedule of 1,2,3,4,7 day against (B16) mouse melanoma at fourteenth day was determined; format: functional; procedure, shortened: as §1
B16 [35] = assay: Growth inhibitory effect administered at dose of 5.0 mg/kg/day given in the schedule of 1,2,3,4,7 day against (B16) mouse melanoma at eleventh day was determined; format: functional; procedure, shortened: as §1

SMILES	IC50 (MG-22A [2])	Activity (Mus musculus [3])	IC50 (B16 [4])	Activity (Mus musculus [6])	Activity (Mus musculus [7])	Activity (Mus musculus [8])	Activity (Mus musculus [11])	IC50 (N2a [13])	IC50 (MG-22A [14])	Activity (Mus musculus [15])	IC50 (HT-1080 [16])	IC50 (HT-1080 [19])	IC50 (N2a [20])	IC50 (B16 [21])	Activity (Mus musculus [23])	Activity (Mus musculus [26])	inhibition in vivo at 1.5 mg/kg/day (B16 [28])	inhibition in vivo at 5 mg/kg/day (CCRF S-180 [29])	inhibition in vivo at 1.5 mg/kg/day (B16 [30])	inhibition in vivo at 5 mg/kg/day (CCRF S-180 [33])	other results
COc1cccc2c1C(=O)c1c(O)c3c(c(O)c1C2=O)C[C@@](O)(C(=O)CO)C[C@@H]3O[C@H]1C[C@H](N)C(O)[C@H](C)O1 (single isomer, unassigned) [DOXORUBICIN]	< 0.001 µg/mL	90	< 0.001 µg/mL	83	81	114	130	< 0.001 µg/mL	0.73 µg/mL (≈ 1.34 µM)	39	0.31 µg/mL (≈ 0.57 µM)	0.17 µg/mL (≈ 0.313 µM)	0.004 µg/mL (≈ 0.00736 µM)	0.001 µg/mL (≈ 0.00184 µM)	60	40					inhibition in vivo at 2 mg/kg/day (B16 [1]): 70%; inhibition in vivo at 1.5 mg/kg/day (B16 [5]): 70%; inhibition in vivo at 1.5 mg/kg/day (CCRF S-180 [9]): 28%; inhibition (CCRF S-180 [10]): Not detectable; inhibition in vivo at 1.5 mg/kg/day (B16 [12]): 60%; inhibition in vivo at 1.5 mg/kg/day (CCRF S-180 [17]): 7%; inhibition in vivo at 2 mg/kg/day (B16 [18]): 25%; inhibition in vivo at 5 mg/kg/day (B16 [22]): 65%; inhibition in vivo at 5 mg/kg/day (B16 [24]): 75%; Inhibition (CCRF S-180 [25]): 37%; inhibition in vivo at 5 mg/kg/day (CCRF S-180 [25]; Mus musculus, CCRF S-180, read-out: Inhibition): 37%
COc1cccc2c1C(=O)c1c(O)c3c(c(O)c1C2=O)C[C@@](O)(C(=O)CO)C[C@@H]3O[C@H]1C[C@H](NC(=O)OCC2=C(C(=O)OC(C)(C)C)N3C(=O)[C@@H](Cl)[C@@H]3S(=O)(=O)C2)[C@@H](O)[C@H](C)O1	0.03 µg/mL (≈ 0.0331 µM)	106	0.04 µg/mL (≈ 0.0441 µM)	92	70	225	230	0.008 µg/mL (≈ 0.00882 µM)	0.04 µg/mL (≈ 0.0441 µM)	87	0.08 µg/mL (≈ 0.0882 µM)	0.02 µg/mL (≈ 0.022 µM)	0.001 µg/mL (≈ 0.0011 µM)	0.03 µg/mL (≈ 0.0331 µM)	90	85	75%	30%	26%	72%	inhibition (CCRF S-180 [27]): inactive; inhibition (CCRF S-180 [31]): inactive; Inhibition (B16 [32]): 86%; inhibition in vivo at 2 mg/kg/day (B16 [32]; Mus musculus, B16, read-out: Inhibition): 86%
CC1=C(C(=O)OC(C)(C)C)N2C(=O)[C@H](Cl)[C@H]2S(=O)(=O)C1	6 µg/mL (≈ 18.6 µM)		2 µg/mL (≈ 6.22 µM)					2 µg/mL (≈ 6.22 µM)	2 µg/mL (≈ 6.22 µM)		6 µg/mL (≈ 18.6 µM)	6 µg/mL (≈ 18.6 µM)	2 µg/mL (≈ 6.22 µM)	3 µg/mL (≈ 9.32 µM)							
COc1cccc2c1C(=O)c1c(O)c3c(c(O)c1C2=O)C[C@@](O)(C(=O)CO)C[C@@H]3OC1C[C@H](NC(=O)OCC2=C(C(=O)OC(C)(C)C)N3C(=O)/C(=C/C(=O)OC(C)(C)C)[C@@H]3S(=O)(=O)C2)[C@@H](O)[C@H](C)O1 (stereo partly specified)	0.07 µg/mL (≈ 0.0711 µM)	92	0.5 µg/mL (≈ 0.508 µM)	87	90	270	360	0.04 µg/mL (≈ 0.0406 µM)	0.07 µg/mL (≈ 0.0711 µM)	102	0.5 µg/mL (≈ 0.508 µM)	0.4 µg/mL (≈ 0.406 µM)	0.04 µg/mL (≈ 0.0406 µM)	0.09 µg/mL (≈ 0.0914 µM)	75	54	13%	22%	-49%	-10%	inhibition in vivo at 5 mg/kg/day (B16 [34]): 16%; inhibition in vivo at 5 mg/kg/day (B16 [35]): 11%
